Experimental data: article PMC11238050 (Research and Practice in Thrombosis and Haemostasis, 2024)
Like-named read-outs stand apart in the source and are kept apart here.

Experiments:
[1] = system: cell-free human blood plasma coagulation; assay: Clot turbidity assay; conditions: read-out: EC50, delay of cell-free human blood plasma coagulation; clot turbidity at 405 nm, 37 °C, 0.1 U/mL thrombin
lysozyme [2] = assay: Intrinsic fluorescence spectrophotometry binding, lysozyme control; conditions: SAB titrated with lysozyme 0 to 95.6 μM, 20 °C
Method in brief: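 Intrinsic fluorescence of test compound (27.2 ± 0.4 μM) in PBS, 20 °C, titrated with lysozyme 0–95.6 μM; blank PBS titrated separately. Excitation 382 nm, emission peak ~498 nm, with inner-filter correction. Integrated emission was averaged, normalised and plotted against protein concentration, then fitted to a binding model for apparent Kd. Four trials.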

human platelet = type: cell-based
[3] = system: platelets (gel-filtered / PRP); assay: Collagen- and ADP-induced platelet aggregation; type: cell-based, human
Method in brief: (§1)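 Human platelets in PRP or PIPES buffer, adjusted to 3.0 × 10^8/mL and preincubated 10 min at 37 °C with test compound in PBS (pH 7.4; 0.1–0.3 mM) or PBS alone. Agonists were bovine thrombin 0.02 U/mL, collagen 5 μg/mL or ADP 20 μM. Light-transmission aggregometry was run at 37 °C with stirring at 1000 rpm and recorded for at least 8 min.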

[4] = system: Human gel-filtered platelet; assay: Thrombin-induced platelet aggregation assay; type: cell-based; conditions: […] SAB, 0.02 U/mL thrombin
Method in brief: as §1

[5] = Stability of SAB in solution on storage and freeze-thaw; type: physicochemical; conditions: inhibitory function for platelet aggregation
[6] = system: human platelet-poor plasma coagulation; assay: Prothrombin time and activated partial thromboplastin time measurement; conditions: 0.6 mM SAB, human cell-free plasma
Method in brief: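 Human platelet-poor plasma was tested in a steel-ball coagulometer. For PT, RecombiPlasTin 2G and its diluent stood 20 min at room temperature, were mixed 1:1 and warmed 5 min at 37 °C, then added to plasma (2:1 v/v). For aPTT, SynthASil was incubated 2 min at 37 °C, then 20 mM CaCl2 was added. Both end-points were time to solid gel.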

human blood coagulation = assay: Thromboelastography; conditions: 0.3 mM SAB
Method in brief: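 Thromboelastography used citrated (3.2%) whole blood from healthy human donors, treated with test compound (0.3 mM) or an equal volume of PBS. Samples were recalcified with 0.2 M CaCl2 stock and analysed on a TEG analyser.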

[7] = system: human platelet thrombus formation; assay: Collagen-coated perfusion chamber analysis; type: cell-based; conditions: 0.32 mM SAB
Method in brief: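 Heparinised (5 U/mL) human whole blood was labelled with 1 μM DiOC6 for 20 min at 37 °C, then incubated with test compound or PBS for 10 min. It was perfused over a collagen-coated glass chamber for 3 min at 1800 or 300 s^−1. Platelet adhesion was recorded by fluorescence microscopy during perfusion, and thrombus mean fluorescence intensity was quantified.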

human blood clot = assay: Whole blood clot formation assay; conditions: 0.3 mM SAB
Method in brief: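 Blood was diluted 3-fold and treated with test compound (0.3 mM final, in PBS) or blank PBS. It was recalcified with 1 mM CaCl2 plus 2 U/mL thrombin and incubated 90 min at 37 °C. Clots were removed from the serum, and dry weight was measured after 24 h at room temperature (20 °C).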

[8] = system: thrombus formation in mouse cremaster arterioles; assay: Laser-injury intravital microscopy thrombosis model; conditions: 0.010 mM final in vivo SAB concentration, jugular vein injection
Method in brief: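 Mice received fluorescently labelled anti-GPIb antibody (1 µg/g) through a jugular vein cannula before injury. Test compound was injected via the jugular cannula to a 0.010 mM final in vivo level, calculated from body weight (80 µL/g blood volume). Multiple cremaster arteriole injuries were made with a pulsed nitrogen dye laser. Thrombus formation was imaged by intravital microscopy and quantified as platelet MFI.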

[9] = system: carotid artery thrombosis; assay: Ferric chloride carotid artery thrombosis model; type: in vivo, C57BL/6J mice; conditions: 15 mpk SAB via tail vein at 50% flow reduction, 10% ferric chloride
Method in brief: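 Isoflurane-anaesthetised C57BL/6J mice (>8 weeks, 20–35 g) had filter paper soaked in 10% FeCl3 applied to the carotid adventitia for 180 s. The vessel was rinsed with warm saline. Doppler flow probe recorded flow for 30 min. At 50% flow reduction, test compound (15 mpk, ~0.3 mM blood level) or saline was given via the tail vein. Flow recovery and occlusion time were recorded.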

thrombin [10] = biological target: T1, thrombin (Homo sapiens, UniProt P00734); assay: Intrinsic fluorescence spectrophotometry binding, thrombin; conditions: after 24 hours at room temperature
thrombin [11] = biological target: T1, thrombin; assay: Isothermal titration calorimetry, thrombin; type: binding; conditions: ITC, 20 °C, PBS pH 7.4
lysozyme [12] = assay: Isothermal titration calorimetry, lysozyme control; type: binding; conditions: 20 μM lysozyme, 0.312 mM SAB titrant, 20 °C, PBS pH 7.4
Method in brief: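 ITC at 20 °C in PBS pH 7.4 was run with 20 μM lysozyme in the cell and test compound (0.312 mM) as titrant. Protocol: 60 s initial delay, 2 µL purge injection, then 34 injections of 8 µL every 300 s. The first point was discarded, and data were corrected for heat of dilution from titrant-into-buffer runs.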

[13] = flow cytometry, human platelets
[14] = flow cytometry, thrombin-stimulated human platelets

## Salvianolic acid B [SAB]
[1]
  EC50: 62 ± 70 µM
Lysozyme [2]
  binding to lysozyme (fluorescence): no direct interactions
Human platelet
  thrombin-induced platelet surface expression of Ricinus communis agglutinin-1 (RCA-1): significantly reduced
Human platelet; [13]
  thrombin-induced platelet surface expression of P-selectin: significantly reduced
  thrombin-induced platelet surface expression of annexin-V: significantly reduced
Human platelet; [14]
  binding of PAC-1 monoclonal antibody (αIIbβ3 integrin activation): significantly decreased
  binding of fibrinogen (αIIbβ3 integrin activation): significantly decreased
[3]; PRP, 20 μM ADP
  ADP-induced platelet aggregation: attenuated
[3]; gel-filtered platelets, 5 μg/mL collagen
  collagen-induced platelet aggregation: attenuated
[4]
  platelet aggregation: completely abolished
[5]
  effect of prolonged storage in solution and repeated freeze-thaw cycles on SAB: decreased SAB inhibitory function
[6]
  activated partial thromboplastin time (aPTT): prolonged
  prothrombin time (PT): prolonged
Human blood coagulation
  initiation of human blood coagulation (R-time) in TEG: significantly prolonged
[7]; 300 s^−1, collagen-coated chamber
  human platelet thrombus formation, venous shear rate: significantly inhibited
[7]; 1800 s^−1, collagen-coated chamber
  human platelet thrombus formation, arterial shear rate: significantly inhibited
Human blood clot
  dry weight of the human blood clot: significantly reduced
[8]
  reduction of thrombus formation in mouse cremaster vessels (platelet MFI): approximately 65% ± 5%
[9]
  carotid blood flow: rescued
  vessel occlusion (time): prolonged
Thrombin [10]
  decrease in the SAB-thrombin complex signal: less than 3%
Thrombin [11]
  Hill coefficient nH: 1.1
  ΔH1: 18 ± 1 kcal/mol
  ΔH2: 180 ± 6 kcal/mol
  −TΔS1: -27 ± 1 kcal/mol
  −TΔS2: -185 ± 12 kcal/mol
Thrombin [11]; read-out: Kd1
  Kd: 0.62 ± 0.08 µM
Thrombin [11]; read-out: dissociation constant Kd2 (weak binding site)
  Kd: 37 ± 4 µM
Lysozyme [12]
  binding to lysozyme (ITC): no interaction
